The term inhibition denotes the drop in the measured response relative to a control, in per cent.

Where “and” joins values, the source holds several entries; their conditions need not be identical. Equal values may be shown once. Where a structure was tested more than once in an assay, its records may differ in their call. Calls of active or inactive are those of the source.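 How the source made its calls, unless noted: active means inhibition at or above 50% relative to wild type and mutant plate controls; inactive means inhibition below 50%.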

The target in the first test is Alpha-2C adrenergic receptor (Homo sapiens) (UniProt P18825). In words: compounds altering alpha2C-coupled GIRK flux – cell-based, HEK293 alpha2C/GIRK1/2, thallium flux, primary screen (AID 624;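 active means fluorescence slope after compound addition differing from the mean of all screened samples at 99.7% confidence, in either direction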;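 further: slope of fluorescence ratio to pre-addition baseline per second over 15 to 24 s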). Particulars: thallium flux BTC fluorescence, at 10 µM, actives lie on both sides.
Chain of Alpha-2C adrenergic receptor (Homo sapiens) (P18825 whole entry, looked up): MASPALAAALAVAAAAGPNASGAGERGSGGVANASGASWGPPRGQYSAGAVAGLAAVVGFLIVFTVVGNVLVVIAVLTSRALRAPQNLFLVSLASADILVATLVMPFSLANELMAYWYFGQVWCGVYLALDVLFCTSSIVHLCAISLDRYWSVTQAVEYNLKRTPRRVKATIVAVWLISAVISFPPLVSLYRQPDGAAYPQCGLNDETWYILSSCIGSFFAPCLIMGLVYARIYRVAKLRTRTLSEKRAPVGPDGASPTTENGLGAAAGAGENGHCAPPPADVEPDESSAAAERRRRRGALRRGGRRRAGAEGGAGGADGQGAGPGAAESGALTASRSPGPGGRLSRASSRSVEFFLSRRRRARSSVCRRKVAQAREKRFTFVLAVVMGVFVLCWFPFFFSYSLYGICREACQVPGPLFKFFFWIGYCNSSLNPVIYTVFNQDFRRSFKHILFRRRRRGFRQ
Take `O=C(O)CCCCCN1C(=O)CCC1=O`: the slope was 0.0074 (inactive).

With `CC(=O)O[C@H]1C(=O)[C@]2(C)[C@H]([C@H](OC(=O)c3ccccc3)[C@]3(O)C[C@H](OC(=O)[C@H](O)[C@@H](NC(=O)c4ccccc4)c4ccccc4)C(C)=C1C3(C)C)[C@]1(OC(C)=O)CO[C@@H]1C[C@@H]2O`, the slope is 0.00483 (inactive).

Regarding `CC[N+](C)(C)Cc1ccccc1Br`, the slope is 0.00416 (inactive).

For `O=C1C(CCS(=O)c2ccccc2)C(=O)N(c2ccccc2)N1c1ccccc1` (centres undefined), the slope was 0.00501 (inactive).

For `Cc1ccc(N2C(=O)C3ON(c4ccccc4)C(c4ccncc4)C3C2=O)c(C)c1` (centres undefined), the slope is 0.00457 (inactive).

`N#Cc1nc(-c2ccccc2Cl)oc1N1CCCCC1`: the slope was 0.00507 (inactive).

In the case of `CC1=CC(c2ccccc2)n2nc(N3C(=O)C4CC=CCC4C3=O)nc2N1` (centres undefined), the slope was 0.00753 (inactive).

On to `CCN(CC)CCn1c(O)c(N=O)c2ccccc21`, for which the slope is 0.00988 (inactive).

In the case of `Cc1ccc2nc(NCc3ccccc3)[nH]c2c1`, the slope was 0.00328 (inactive).

For `COc1cccc(-c2nc(NC(C)(C)C)c3ccccc3n2)c1O`, the slope is 0.00293 (inactive).

On to `O=C1C2ON(c3ccccc3)C(c3ccncc3)C2C(=O)N1c1ccc(Br)cc1` (centres undefined), for which the slope was 0.00415 (inactive).

Regarding `CCC(=O)O[C@@H]1CC(=O)O[C@H](C)CC=CC=C[C@@H](O)[C@H](C)C[C@H](CC=O)[C@H](O[C@H]2O[C@H](C)[C@@H](O[C@H]3C[C@@](C)(O)[C@@H](OC(=O)CC)[C@H](C)O3)[C@H](N(C)C)[C@H]2O)[C@H]1OC`, the slope is 0.00447 (inactive).

For the compound `O=C1CC(N(O)C2CC(=O)N(Cc3ccccc3)C2=O)C(=O)N1Cc1ccccc1` (centres undefined), the slope was 0.0039 (inactive).

For the compound `CC1(C)CC(NC(=O)C23CCC(C)(/C(=N/O)C2)C3(C)C)CC(C)(C)N1` (centres undefined), the slope was 0.00577 (inactive).

As to `O=c1[nH]c(-c2ccccn2)nc2ccccc12`, the slope is 0.00479 (inactive).

Take `Cc1nnc(SCC2=C(C(=O)O)N3C(=O)[C@@H](NC(=O)Cn4cnnn4)[C@H]3SC2)s1`: the slope was 0.00463 (inactive).

Regarding `O=C(O)c1cc(=O)c2c(OCC(O)COc3cccc4oc(C(=O)O)cc(=O)c34)cccc2o1`, the slope is 0.0051 (inactive).

As for `c1ccc(-c2nc(NCC3CCCO3)c3ccccc3n2)nc1` (centres undefined), the slope is 0.00509 (inactive).

As to `CC[C@H]1OC(=O)C[C@@H](O)[C@H](C)[C@@H](O[C@@H]2O[C@H](C)C[C@H](N(C)C)[C@H]2O)[C@@H](CC=O)C[C@@H](C)C(=O)C=C[C@]2(C)O[C@H]2[C@@H]1C`, the slope is 0.00472 (inactive).

For `CC(C)NCC(O)COc1cccc2[nH]ccc12` (centres undefined), the slope is 0.00514 (inactive).

In the case of `Cc1ccc2cc(CN(C(=O)c3ccco3)c3ccccc3C)c(=O)[nH]c2c1`, the slope is 0.00844 (inactive).

Turning to `CN1CCN(Cc2c(O)ccc3c(-c4ccccc4)cc(=O)oc23)CC1`, the slope is 0.00684 (inactive).

Take `Cc1cc(N2C(=O)C(=O)/C(=C(/O)c3ccccc3)C2c2cccc(Br)c2)no1` (centres undefined): the slope was 0.00638 (inactive).

With `COc1ccc(C(=O)Nc2nc(N)n(-c3ccccc3)n2)cc1OC`, the slope was 0.00543 (inactive).

As for `Cc1ccc(N2C(=O)C3ON(c4ccccc4)C(c4ccncc4)C3C2=O)cc1` (centres undefined), the slope was 0.0052 (inactive).

System in a further test: not listed separately
In words: inhibitors of larval lipid processing in zebrafish, primary screen, whole organism, PED6 fluorescence, gall bladder and intestine (AID 686;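 active means a full or partial loss of lipid-probe fluorescence in the fish gall bladder, intestine or both, judged by eye; inactive means no fluorescence loss, or compound toxic to the fish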;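 further: larvae 5 to 7 days old with five fish per well; signal comes from phospholipase A2 cleavage of quenched PED6 carried via bile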). Particulars: Zebrafish larvae PED6 lipid processing, fluorescence scoring; screened at 20 µM (by protocol). The method, boiled down: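 Incubation: overnight exposure of larvae to compound plus PED6 / Test system: live zebrafish larvae aged 5-7 days, whole organism / Amount: 5 larvae per well / Read-out basis: visual per-well fluorescence inhibition score / Signal: visual fluorescence microscopy scoring of gall bladder, gut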
With `CC(C)Cc1ccc(C(C)C(=O)O)cc1` (centres undefined), the outcome was inactive.

With `CC(C)(C)c1ccc(C(O)CCCN2CCC(C(O)(c3ccccc3)c3ccccc3)CC2)cc1` (centres undefined), the outcome was inactive.

Turning to `CC(=O)O[C@H]1C(=O)[C@]2(C)[C@H]([C@H](OC(=O)c3ccccc3)[C@]3(O)C[C@H](OC(=O)[C@H](O)[C@@H](NC(=O)c4ccccc4)c4ccccc4)C(C)=C1C3(C)C)[C@]1(OC(C)=O)CO[C@@H]1C[C@@H]2O`, the compound was called inactive.

Consider `CC[N+](C)(C)Cc1ccccc1Br`, for which the result was inactive.

Take `O=C1C(CCS(=O)c2ccccc2)C(=O)N(c2ccccc2)N1c1ccccc1` (centres undefined): the call was inactive.

With `CCC(=O)O[C@@H]1CC(=O)O[C@H](C)CC=CC=C[C@@H](O)[C@H](C)C[C@H](CC=O)[C@H](O[C@H]2O[C@H](C)[C@@H](O[C@H]3C[C@@](C)(O)[C@@H](OC(=O)CC)[C@H](C)O3)[C@H](N(C)C)[C@H]2O)[C@H]1OC`, the compound was called inactive.

On to `Cc1nnc(SCC2=C(C(=O)O)N3C(=O)[C@@H](NC(=O)Cn4cnnn4)[C@H]3SC2)s1`, for which the compound was classed as inactive.

Regarding `O=C(O)c1cc(=O)c2c(OCC(O)COc3cccc4oc(C(=O)O)cc(=O)c34)cccc2o1`, the call was inactive.

Turning to `CC[C@H]1OC(=O)C[C@@H](O)[C@H](C)[C@@H](O[C@@H]2O[C@H](C)C[C@H](N(C)C)[C@H]2O)[C@@H](CC=O)C[C@@H](C)C(=O)C=C[C@]2(C)O[C@H]2[C@@H]1C`, the compound was called inactive.

Consider `CC(C)NCC(O)COc1cccc2[nH]ccc12` (centres undefined), for which the outcome was inactive.

System in a further test: not listed separately
In words: loss of swimming-algae plug formation – whole organism, Chlamydomonas reinhardtii, WT vs cilia-less mutant, absorbance, 96-well, primary screen (AID 463189).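 Further: 0% = wild type cc124 cells in DMSO and 100% = ciliumless bld1 mutant cells.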 The following applies: Chlamydomonas reinhardtii gravitaxis, OD600 absorbance, 2 days; at 10 µM; stronger effect = higher value.
As for `Cc1cccc(C)c1N1C(=O)C2ON(c3ccccc3)C(c3ccncc3)C2C1=O` (centres undefined), the inhibition is -6.35% (inactive).

On to `COc1ccc(C2C=C(c3ccc(Cl)cc3)Nc3nc(NC(C)=O)nn32)cc1` (centres undefined), for which the inhibition is 7.51% (inactive).

Turning to `CC(C)Cc1ccc(C(C)C(=O)O)cc1` (centres undefined), the inhibition is 1.82% (inactive) and -1.73% (inactive).

Turning to `COCCCNc1nc(-c2ccncc2)nc2ccccc12`, the inhibition is 138% (active).

With `CCCOC(=O)C1[C@H]2C(=O)N(Cc3ccco3)C[C@]23C=C[C@H]1O3` (some centres undefined), the inhibition is 1.77% (inactive).

As for `COc1ccc(CNC(=O)[C@H](C)NC(=O)C2CCN(S(=O)(=O)c3ccc(C)cc3)CC2)cc1`, the inhibition is -1.92% (inactive).

Regarding `N#C/C(=N\O)c1nc(-c2ccccc2)cs1`, the inhibition was 2.16% (inactive).

On to `Oc1ccc(Br)cc1-c1cc(-c2ccccc2F)[nH]n1`, for which the inhibition is -2.23% (inactive).

Consider `COc1ccc(/C(O)=C2/C(=O)C(=O)N(CCN3CCOCC3)C2c2ccccn2)cc1OC` (centres undefined), for which the inhibition was 6.74% (inactive).

For the compound `CCOc1ccc(/C(O)=C2/C(=O)C(=O)N(c3nc(C)c(C)s3)C2c2ccco2)cc1` (centres undefined), the inhibition was -2.1% (inactive).

Regarding `O=C1C2ON(c3ccccc3)C(c3ccncc3)C2C(=O)N1c1ccccc1` (centres undefined), the inhibition was 5.79% (inactive).

Take `CCOC(=O)N1CCN(/C=C(\C#N)c2nc3ccccc3s2)CC1`: the inhibition is -8.84% (inactive).

On to `CCOc1ccc(C2C(C(=O)c3ccc(C)o3)=C(O)C(=O)N2CCN2CCOCC2)cc1OC` (centres undefined), for which the inhibition is -15.3% (inactive).

Consider `CC(C)(C)c1ccc(C(O)CCCN2CCC(C(O)(c3ccccc3)c3ccccc3)CC2)cc1` (centres undefined), for which the inhibition was 24.3% (inactive) and 153% (active).

Turning to `O=C(O)CCCCCN1C(=O)CCC1=O`, the inhibition was 7.42% (inactive).

Consider `CC(=O)O[C@H]1C(=O)[C@]2(C)[C@H]([C@H](OC(=O)c3ccccc3)[C@]3(O)C[C@H](OC(=O)[C@H](O)[C@@H](NC(=O)c4ccccc4)c4ccccc4)C(C)=C1C3(C)C)[C@]1(OC(C)=O)CO[C@@H]1C[C@@H]2O`, for which the inhibition is 0.148% (inactive).

Turning to `CC[N+](C)(C)Cc1ccccc1Br`, the inhibition is 3.29% (inactive) and 10.5% (inactive).

On to `O=C1C(CCS(=O)c2ccccc2)C(=O)N(c2ccccc2)N1c1ccccc1` (centres undefined), for which the inhibition was -7.13% (inactive).

For the compound `Cc1ccc(N2C(=O)C3ON(c4ccccc4)C(c4ccncc4)C3C2=O)c(C)c1` (centres undefined), the inhibition is 0.697% (inactive).

`N#Cc1nc(-c2ccccc2Cl)oc1N1CCCCC1`: the inhibition is 35.9% (inactive).

`CC1=CC(c2ccccc2)n2nc(N3C(=O)C4CC=CCC4C3=O)nc2N1` (centres undefined): the inhibition is -3.33% (inactive).

On to `CCN(CC)CCn1c(O)c(N=O)c2ccccc21`, for which the inhibition is 0.498% (inactive).

Turning to `Cc1ccc2nc(NCc3ccccc3)[nH]c2c1`, the inhibition was 24.8% (inactive).

In the case of `COc1cccc(-c2nc(NC(C)(C)C)c3ccccc3n2)c1O`, the inhibition is 34.2% (inactive).

For the compound `O=C1C2ON(c3ccccc3)C(c3ccncc3)C2C(=O)N1c1ccc(Br)cc1` (centres undefined), the inhibition was 24.8% (inactive).

For `CCC(=O)O[C@@H]1CC(=O)O[C@H](C)CC=CC=C[C@@H](O)[C@H](C)C[C@H](CC=O)[C@H](O[C@H]2O[C@H](C)[C@@H](O[C@H]3C[C@@](C)(O)[C@@H](OC(=O)CC)[C@H](C)O3)[C@H](N(C)C)[C@H]2O)[C@H]1OC`, the inhibition was 66.6% (active).

Regarding `O=C1CC(N(O)C2CC(=O)N(Cc3ccccc3)C2=O)C(=O)N1Cc1ccccc1` (centres undefined), the inhibition is 13.4% (inactive).

Take `CC1(C)CC(NC(=O)C23CCC(C)(/C(=N/O)C2)C3(C)C)CC(C)(C)N1` (centres undefined): the inhibition is -6.59% (inactive).

With `O=c1[nH]c(-c2ccccn2)nc2ccccc12`, the inhibition was 34.7% (inactive).

For the compound `Cc1nnc(SCC2=C(C(=O)O)N3C(=O)[C@@H](NC(=O)Cn4cnnn4)[C@H]3SC2)s1`, the inhibition was 9.57% (inactive) and 15.2% (inactive).

In the case of `O=C(O)c1cc(=O)c2c(OCC(O)COc3cccc4oc(C(=O)O)cc(=O)c34)cccc2o1`, the inhibition was -9.3% (inactive).

For the compound `c1ccc(-c2nc(NCC3CCCO3)c3ccccc3n2)nc1` (centres undefined), the inhibition was 24.6% (inactive).

As for `CC[C@H]1OC(=O)C[C@@H](O)[C@H](C)[C@@H](O[C@@H]2O[C@H](C)C[C@H](N(C)C)[C@H]2O)[C@@H](CC=O)C[C@@H](C)C(=O)C=C[C@]2(C)O[C@H]2[C@@H]1C`, the inhibition is 59.9% (active).

Consider `CC(C)NCC(O)COc1cccc2[nH]ccc12` (centres undefined), for which the inhibition is -3.19% (inactive) and 0.043% (inactive).

For the compound `Cc1ccc2cc(CN(C(=O)c3ccco3)c3ccccc3C)c(=O)[nH]c2c1`, the inhibition was 32.2% (inactive).

Turning to `CN1CCN(Cc2c(O)ccc3c(-c4ccccc4)cc(=O)oc23)CC1`, the inhibition is 8.71% (inactive).

As to `Cc1cc(N2C(=O)C(=O)/C(=C(/O)c3ccccc3)C2c2cccc(Br)c2)no1` (centres undefined), the inhibition was -10.3% (inactive).

As to `COc1ccc(C(=O)Nc2nc(N)n(-c3ccccc3)n2)cc1OC`, the inhibition was 12.5% (inactive).

Turning to `Cc1ccc(N2C(=O)C3ON(c4ccccc4)C(c4ccncc4)C3C2=O)cc1` (centres undefined), the inhibition is 12.5% (inactive).

(Values after PubChem BioAssay.)
